In ChEMBL document CHEMBL5338825, “Structure-Based Discovery of Inhibitors of the SARS-CoV-2 Nsp14 N7-Methyltransferase” (J Med Chem, 2023):
Activity calls are given as the source filed them. The calls are words filed in the database; no cut-off is given here.

How the values were obtained:
[1] = target: Replicase polyprotein 1ab (Severe acute respiratory syndrome coronavirus 2, UniProt P0DTD1); assay: (§1) Inhibition of N-terminal 6His/SUMO-tagged SARS-CoV-2 NSP14 expressed in Escherichia coli Rosetta 2 (DE3) PlysS cells using 5'GpppACCCCCCCCC-Biotin 3' and 3H-SAM as substrates incubated for 30 mins by TopCount scintillation proximity assay
Bacteria [2] = assay: Inhibition of beta-lactamase AmpC (unknown origin) pre-incubated with compound for 5 mins followed by substrate addition and measured after 1.5 mins by absorbance based plate reader analysis; settings: time 6.5 min
Summary of the method: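 AmpC at 2 nM preincubated 5 min with compound at room temperature in 50 mM KPi, pH 7.0, with 1% v/v DMSO. Started with 50 μM CENTA (read at 405 nm) or 50 μM nitrocefin (read at 490 nm), monitored 1 min 30 s. Initial rate taken as % of DMSO control. Top concentration in triplicate; eight-point half-log curves in triplicate where inhibition exceeded 40%.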

[3] = Aggregation property of the compound in KPi buffer at pH 7.0 assessed as formation of colloid-like particles by dynamic light scattering analysis; assay type: physicochemical
Summary of the method: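 Compounds diluted as 8-point half-log series in filtered 50 mM KPi, pH 7.0, with 1% v/v DMSO final. Particles detected by dynamic light scattering, triplicate at each concentration. CAC taken as the intersection of separate nonlinear fits to aggregating (>10^6 scattering intensity) and non-aggregating data.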

Homo sapiens [4] = species on record: Homo sapiens; assay: Inhibition of MDH (unknown origin) using oxaloacetic acid as substrate preincubated with compound for 5 mins followed by substrate addition and measured after 1.5 min in the presence of NADH by absorbance based plate reader analysis; settings: time 6.5 min
Summary of the method: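 MDH assay at room temperature in 50 mM KPi, pH 7.0, with 1% v/v DMSO final. Compound preincubated 5 min with 2 nM enzyme. Reaction started with 200 μM NADH plus 200 μM oxaloacetic acid, and absorbance followed at 340 nm for 1 min 30 s. Initial rate divided by the DMSO control rate. Single top concentration in triplicate; eight-point half-log curves in triplicate where inhibition exceeded 40%.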

Homo sapiens [5] = species on record: Homo sapiens; assay: Inhibition of MDH (unknown origin) using oxaloacetic acid as substrate preincubated with compound for 5 mins followed by substrate addition and measured after 1.5 min in the presence of NADH and 0.01% Triton-X 100 by absorbance based plate reader analysis; settings: time 6.5 min
Summary of the method: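 Detergent-reversal MDH assay: 50 mM KPi, pH 7.0, with 1% v/v DMSO and 0.01% v/v Triton X-100. Enzyme at 2 nM preincubated 5 min with compound, then started with 200 μM NADH plus 200 μM oxaloacetate. A340 read for 1 min 30 s, rate normalised to DMSO control. Eight-point half-log curves in triplicate.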

Bacteria [6] = assay: Inhibition of beta-lactamase AmpC (unknown origin) pre-incubated with compound for 5 mins followed by substrate addition and measured after 1.5 mins in the presence of 0.01% Triton-X 100 by absorbance based plate reader analysis; settings: time 6.5 min
Summary of the method: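 AmpC detergent-reversal assay: 50 mM KPi, pH 7.0, with 1% v/v DMSO and 0.01% v/v Triton X-100. Enzyme at 2 nM preincubated 5 min with compound, then 50 μM CENTA (405 nm) or nitrocefin (490 nm) added. Absorbance followed for 1 min 30 s and rate normalised to DMSO. Eight-point half-log curves in triplicate.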

[7] = target: Replicase polyprotein 1ab (Severe acute respiratory syndrome coronavirus 2) (UniProt P0DTD1); assay: Inhibition of N-terminal 6His/SUMO-tagged SARS-CoV-2 NSP14 expressed in Escherichia coli Rosetta 2 (DE3) PlysS cells using 5'GpppACCCCCCCCC-Biotin 3' and 3H-SAM as substrates at 300 uM incubated for 30 mins by TopCount scintillation proximity assay relative to control
[8] = target: Replicase polyprotein 1ab (Severe acute respiratory syndrome coronavirus 2) (UniProt P0DTD1); assay: Inhibition of N-terminal 6His/SUMO-tagged SARS-CoV-2 NSP14 expressed in Escherichia coli Rosetta 2 (DE3) PlysS cells using 5'GpppACCCCCCCCC-Biotin 3' and 3H-SAM as substrates at 100 uM incubated for 30 mins by TopCount scintillation proximity assay relative to control
[9] = target: Replicase polyprotein 1ab (Severe acute respiratory syndrome coronavirus 2) (UniProt P0DTD1); assay: Irreversible covalent inhibition of N-terminal 6His/SUMO-tagged SARS-CoV-2 NSP14 expressed in Escherichia coli Rosetta 2 (DE3) PlysS cells using 5'GpppACCCCCCCCC-Biotin 3' and 3H-SAM as substrates assessed as adduct formation incubated for 2 hrs by mass spectrometric analysis
Summary of the method: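 Nsp14 incubated with 20-fold molar excess of compound for 2 h at 20 °C, then taken into 0.1% formic acid. Separated by HPLC on a 5–95% acetonitrile/water gradient and analysed by ESI time-of-flight MS for protein mass shift.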

[10] = target: Replicase polyprotein 1ab (Severe acute respiratory syndrome coronavirus 2) (UniProt P0DTD1); assay: Irreversible covalent inhibition of N-terminal 6His/SUMO-tagged SARS-CoV-2 NSP14 expressed in Escherichia coli Rosetta 2 (DE3) PlysS cells using 5'GpppACCCCCCCCC-Biotin 3' and 3H-SAM as substrates assessed as adduct formation at 500 uM measured upto 18 hrs by mass spectrometric analysis
Summary of the method: (§2)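 1 μM enzyme held alone or with 50 or 500 μM compound at room temperature. Sampled at 0, 2, 4, 8 and 18 h by QTof MS in 0.05% formic acid; intact mass deconvoluted from 700–1400 m/z.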

[11] = target: Replicase polyprotein 1ab (Severe acute respiratory syndrome coronavirus 2) (UniProt P0DTD1); assay: Irreversible covalent inhibition of N-terminal 6His/SUMO-tagged SARS-CoV-2 NSP14 expressed in Escherichia coli Rosetta 2 (DE3) PlysS cells using 5'GpppACCCCCCCCC-Biotin 3' and 3H-SAM as substrates assessed as adduct formation at 50 uM measured upto 18 hrs by mass spectrometric analysis; summary of the method: as §2
[12] = target: Replicase polyprotein 1ab (Severe acute respiratory syndrome coronavirus 2) (UniProt P0DTD1); assay: Non-covalent inhibition of N-terminal 6His/SUMO-tagged SARS-CoV-2 NSP14 expressed in Escherichia coli Rosetta 2 (DE3) PlysS cells using 5'GpppACCCCCCCCC-Biotin 3' and 3H-SAM as substrates incubated for 30 mins by TopCount scintillation proximity assay
Summary of the method: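 Radiometric N7-MTase assay tracking [3H]-methyl transfer from SAM onto the cap of […] RNA, run with 0.01% v/v Triton X-100. Concentration–response in triplicate to give IC50.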

[13] = target: Replicase polyprotein 1ab (Severe acute respiratory syndrome coronavirus 2) (UniProt P0DTD1); assay: Inhibition of N-terminal 6His/SUMO-tagged SARS-CoV-2 NSP14 expressed in Escherichia coli Rosetta 2 (DE3) PlysS cells using 5'GpppACCCCCCCCC-Biotin 3' and 3H-SAM as substrates at 30 to 50 uM incubated for 30 mins by TopCount scintillation proximity assay relative to control; settings: dose 30-50 µM
[14] = target: Replicase polyprotein 1ab (Severe acute respiratory syndrome coronavirus 2) (UniProt P0DTD1); assay: as §1
[15] = target: Replicase polyprotein 1ab (Severe acute respiratory syndrome coronavirus 2) (UniProt P0DTD1); assay: Competitive inhibition of N-terminal 6His/SUMO-tagged SARS-CoV-2 NSP14 expressed in Escherichia coli Rosetta 2 (DE3) PlysS cells using 5'GpppACCCCCCCCC-Biotin 3' and 3H-SAM as substrates at increasing concentration incubated for 30 mins by TopCount scintillation proximity assay
Summary of the method: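 Competition pattern read from IC50 shifts. […] Separately, SAM fixed at 1.25 μM (5× Km) with RNA varied up to 0.5 μM (10× Km). A linear rise of IC50 with substrate concentration was taken as competitive inhibition.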

[16] = target: Replicase polyprotein 1ab (Severe acute respiratory syndrome coronavirus 2) (UniProt P0DTD1); assay: Reversible inhibition of N-terminal 6His/SUMO-tagged SARS-CoV-2 NSP14 expressed in Escherichia coli Rosetta 2 (DE3) PlysS cells using 5'GpppACCCCCCCCC-Biotin 3' and 3H-SAM as substrates at increasing concentration incubated for 30 mins by TopCount scintillation proximity assay

Row | Compound | IC50 [1] | inhibition (Homo sapiens [4]) | Activity [3] | inhibition [7] | other results
1 | Cn1c(=O)[nH]c2ncc(-c3cccc(C(=O)Nc4ccc(Cl)c(CO)c4)c3)cc21 | 15 µM | – | – | – | –
2 | C#Cc1cccc(NC(=O)c2cccc(-c3cnc4[nH]c(=O)n(C)c4c3)c2)c1 | – | inactive | – | – | inhibition (Bacteria [2]): inactive; CAC [3]: 10 µM
3 | Cc1c(C(=O)/C=C/c2cc(Br)c(O)cc2F)c(C#N)c2n1CCC2 | – | Active | Active | – | inhibition (Homo sapiens [5]): inactive; inhibition (Bacteria [2]): Active; inhibition (Bacteria [6]): inactive
4 | C=C(Cl)COC(=O)c1cnc2[nH]ccc2c1 | 31 µM | Active | – | > 50% | –
5 | CCc1c(C(=O)/C=C/c2ccc(O)c([N+](=O)[O-])c2)oc2ccccc12 | 25 µM | – | – | – | –
6 | O=C(NC1CSC1)c1ncnn2cccc12 | 62 µM | – | Active | > 50% | –
7 | N#Cc1c(C(=O)NCc2ccc(O)c([N+](=O)[O-])c2)[nH]c2ccccc12 | 27 µM | Active | Active | – | inhibition (Homo sapiens [5]): inactive; inhibition (Bacteria [2]): Active; inhibition (Bacteria [6]): inactive
8 | Nc1cn2cc(-c3cscc3Cl)ncc2n1 | 78 µM | – | – | > 50% | –
9 | N#Cc1cncc(NCc2cc(Br)c[nH]2)n1 | 60 µM | – | – | > 50% | –
10 | Cc1nc2ncc(-c3c[nH]nn3)cc2[nH]1 | 127 µM | – | Active | > 50% | –
11 | C=CC(=O)N(C)c1ccc(C(=O)Nc2ccc(-c3cn4ccsc4n3)cc2)cc1 | 39 µM | – | – | – | inhibition [8]: > 50%; inhibition [9]: inactive
12 | COc1cc(F)cc(NC(=O)c2cccc(-c3cnc4[nH]c(=O)n(C)c4c3)c2)c1 | 14 µM | – | – | – | –
13 | C=CC(=O)NCCC(=O)N1CCC(C2C(=O)Nc3cc(Cl)ccc32)CC1 (stereo not given) | 32 µM | – | – | – | inhibition [10]: Active; inhibition [8]: > 50%
14 | C=CC(=O)NCC(=O)C(=O)N1CCC(C2C(=O)Nc3cc(Cl)ccc32)CC1 (stereo not given) | 7 µM | – | – | – | inhibition [11]: Active
15 | CC(C)SCn1cnc2cnn(C)c2c1=O | 59 µM | Active | Active | > 50% | inhibition (Homo sapiens [5]): inactive
16 | Cn1c(=O)[nH]c2ncc(-c3cccc(C(=O)Nc4cccc(C#N)c4)c3)cc21 | 20 µM | inactive | – | – | inhibition [12]: Active; inhibition (Bacteria [2]): inactive; inhibition [13]: > 50%; CAC [3]: 10 µM
17 | CCC(=O)NCCC(=O)N1CCC(C2C(=O)Nc3cc(Cl)ccc32)CC1 (stereo not given) | – | – | – | – | inhibition [14]: inactive
18 | O=C(OCc1cn2cc(Br)ccc2n1)c1cc(-c2ccco2)[nH]n1 | 6 µM | – | – | – | –
19 | CN(C)c1cncc(NC(=O)c2ccc(C=O)cc2O)c1 | 12 µM | inactive | – | – | inhibition [8]: > 50%; inhibition (Bacteria [2]): inactive
20 | CN(Cc1ccncc1)c1cc(Br)ncn1 | 170 µM | – | Active | > 50% | –
21 | O=Cc1nc2ccccn2c1C=C1COC1 | 11 µM | – | – | – | inhibition [8]: > 50%
22 | O=Cc1cc(F)c(C(=O)Nc2cc(Cl)c3c(c2)OCCO3)cc1F | 25 µM | – | – | – | inhibition [8]: > 50%
23 | Oc1ccccc1-c1ncnc2[nH]ccc12 | 12 µM | Active | – | > 50% | inhibition (Homo sapiens [5]): inactive; inhibition (Bacteria [2]): Active; inhibition [15]: Active; inhibition [16]: Active
24 | Cn1ncc(N)c1-c1cc2ccccc2[nH]1 | 341 µM | – | Active | > 50% | –
25 | Cn1c(C(=O)NCc2ccc(O)c([N+](=O)[O-])c2)c(Br)c2ccccc21 | 19 µM | Active | Active | – | inhibition (Homo sapiens [5]): inactive; inhibition (Bacteria [2]): Active; inhibition (Bacteria [6]): inactive
26 | Cc1cc(C(=O)Nc2cccc(N3CCNC3=O)c2C)sc1C=O | 3.5 µM | – | – | – | inhibition [8]: > 50%
